Legend:
[1] = Metabolic stability in rat liver microsomes; type: ADME, Microsome; conditions: read-out: Stability
[2] = Ratio of drug uptake in brain to plasma of Sprague-Dawley rat at 1 mg/kg, sc; type: ADME, organism-based; parameters: dose 1 mg/kg, route subcutaneous; conditions: read-out: BPR
[3] = target: Endothelin-1 receptor (Homo sapiens) (UniProt P25101); assay: Activity at human ETA receptor at 10 uM
Cytochrome P450 2C19 = Cytochrome P450 2C19 (Homo sapiens, UniProt P33261); assay: Inhibition of CYP2C19; type: ADME
[4] = target: Angiotensin-converting enzyme (Homo sapiens) (UniProt P12821); assay: Activity of human ACE at 10 uM
Angiotensin-converting enzyme (Homo sapiens), sequence (P12821 whole entry): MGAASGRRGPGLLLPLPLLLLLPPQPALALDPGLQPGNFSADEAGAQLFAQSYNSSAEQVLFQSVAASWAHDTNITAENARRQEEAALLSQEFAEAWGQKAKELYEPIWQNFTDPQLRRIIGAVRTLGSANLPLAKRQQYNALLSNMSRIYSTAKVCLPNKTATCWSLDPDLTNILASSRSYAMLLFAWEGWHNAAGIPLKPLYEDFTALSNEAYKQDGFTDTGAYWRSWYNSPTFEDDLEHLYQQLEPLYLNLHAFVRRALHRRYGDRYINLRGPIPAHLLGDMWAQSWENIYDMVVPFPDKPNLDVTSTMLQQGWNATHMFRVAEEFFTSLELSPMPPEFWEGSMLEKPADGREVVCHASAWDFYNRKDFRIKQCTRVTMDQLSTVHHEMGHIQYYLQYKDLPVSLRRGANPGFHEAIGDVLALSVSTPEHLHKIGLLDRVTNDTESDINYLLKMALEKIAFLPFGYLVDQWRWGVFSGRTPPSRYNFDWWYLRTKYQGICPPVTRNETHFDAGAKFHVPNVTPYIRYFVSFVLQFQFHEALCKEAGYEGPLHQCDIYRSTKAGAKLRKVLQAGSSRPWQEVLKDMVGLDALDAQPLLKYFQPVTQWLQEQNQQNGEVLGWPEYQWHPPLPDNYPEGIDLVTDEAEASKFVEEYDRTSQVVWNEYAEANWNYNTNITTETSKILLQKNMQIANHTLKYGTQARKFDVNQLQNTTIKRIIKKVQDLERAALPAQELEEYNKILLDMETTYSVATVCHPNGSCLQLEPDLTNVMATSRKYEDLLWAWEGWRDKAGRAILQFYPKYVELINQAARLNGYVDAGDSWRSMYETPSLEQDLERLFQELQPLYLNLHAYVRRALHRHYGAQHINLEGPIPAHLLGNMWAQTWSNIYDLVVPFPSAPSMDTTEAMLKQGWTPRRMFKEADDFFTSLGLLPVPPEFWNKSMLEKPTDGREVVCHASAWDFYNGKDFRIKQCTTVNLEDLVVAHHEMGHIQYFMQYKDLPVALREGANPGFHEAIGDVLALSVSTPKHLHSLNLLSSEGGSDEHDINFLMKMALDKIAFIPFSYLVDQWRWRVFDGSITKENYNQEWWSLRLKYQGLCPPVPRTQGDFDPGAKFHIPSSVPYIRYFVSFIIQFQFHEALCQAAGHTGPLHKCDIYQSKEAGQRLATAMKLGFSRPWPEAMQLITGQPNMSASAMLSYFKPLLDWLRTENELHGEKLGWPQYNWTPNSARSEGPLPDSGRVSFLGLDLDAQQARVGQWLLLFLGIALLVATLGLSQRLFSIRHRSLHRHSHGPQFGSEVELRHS

[5] = target: Muscarinic acetylcholine receptor M3 (Homo sapiens) (UniProt P20309); assay: Activity at human M3 receptor at 10 uM
[6] = target: Melanocortin receptor 4 (Homo sapiens) (UniProt P32245); assay: Activity at human MC4 receptor at 10 uM
Melanocortin receptor 4 (Homo sapiens), sequence (P32245 whole entry): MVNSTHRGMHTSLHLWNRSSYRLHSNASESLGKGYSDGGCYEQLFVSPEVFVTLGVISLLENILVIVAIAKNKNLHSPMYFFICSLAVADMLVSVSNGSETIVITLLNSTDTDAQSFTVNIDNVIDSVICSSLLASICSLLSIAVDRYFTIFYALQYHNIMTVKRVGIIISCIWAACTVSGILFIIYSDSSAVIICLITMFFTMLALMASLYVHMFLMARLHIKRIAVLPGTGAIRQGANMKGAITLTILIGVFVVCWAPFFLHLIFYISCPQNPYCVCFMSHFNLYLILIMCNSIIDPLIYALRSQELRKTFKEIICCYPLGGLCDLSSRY

[7] = target: C-C chemokine receptor type 1 (Homo sapiens) (UniProt P32246); assay: Activity at human CCR1 at 10 uM
Rattus norvegicus [8] = species on record: Rattus norvegicus; assay: Activity at rat GABAa receptor at 10 uM
[9] = target: Prostaglandin G/H synthase 1 (Homo sapiens) (UniProt P23219); assay: Activity at human COX1 receptor at 10 uM
Prostaglandin G/H synthase 1 (Homo sapiens), sequence (P23219 whole entry): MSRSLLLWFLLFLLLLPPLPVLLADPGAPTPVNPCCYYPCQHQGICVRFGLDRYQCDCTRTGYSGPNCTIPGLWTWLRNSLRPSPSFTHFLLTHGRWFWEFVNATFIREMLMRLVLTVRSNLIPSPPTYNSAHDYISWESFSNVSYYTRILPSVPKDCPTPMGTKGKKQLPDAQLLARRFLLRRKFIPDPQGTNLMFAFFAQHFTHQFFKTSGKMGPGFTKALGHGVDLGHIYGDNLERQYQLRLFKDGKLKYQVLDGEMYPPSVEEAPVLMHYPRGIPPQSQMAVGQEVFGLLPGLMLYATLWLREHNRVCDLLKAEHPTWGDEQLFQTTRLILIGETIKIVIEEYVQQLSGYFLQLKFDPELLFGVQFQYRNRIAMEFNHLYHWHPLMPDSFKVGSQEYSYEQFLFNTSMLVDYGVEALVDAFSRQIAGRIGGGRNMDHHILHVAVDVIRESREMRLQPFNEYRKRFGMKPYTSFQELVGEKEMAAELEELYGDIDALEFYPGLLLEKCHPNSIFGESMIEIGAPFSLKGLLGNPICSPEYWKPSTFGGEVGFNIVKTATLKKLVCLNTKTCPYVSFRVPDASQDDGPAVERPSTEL

[10] = target: Melanin-concentrating hormone receptor 1 (Homo sapiens) (UniProt Q99705); assay: Activity at human MCH1 receptor at 10 uM
[11] = Activity at L-Type Calcium channel at 10 uM
Rattus norvegicus [12] = assay: Antihyperalgesic activity in sc dosed Sprague-Dawley rat carrageenan pain model; type: functional, organism-based
Outline: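 Rats dosed subcutaneously at 0.35, 0.70 and 1.4 mg/kg in carrageenan inflammatory pain model; reversal of heat hyperalgesia measured. n = 7 per group; mean ± SEM; one-way ANOVA with Holm-Sidak test versus vehicle group.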

[13] = target: Estrogen receptor (Homo sapiens) (UniProt P03372); assay: Activity at human ERalpha receptor at 10 uM
[14] = target: Muscarinic acetylcholine receptor M4 (Homo sapiens) (UniProt P08173); assay: Activity at human M4 receptor at 10 uM
[15] = target: 5-hydroxytryptamine receptor 2A (Homo sapiens) (UniProt P28223); assay: Activity at 5-HT2a receptor at 10 uM
Rattus norvegicus [16] = assay: Toxicity in Sprague-Dawley rat carrageenan pain model assessed as hypoactivity at […], sc; type: organism-based; conditions: in vivo
[17] = target: Sodium-dependent noradrenaline transporter (Homo sapiens) (UniProt P23975); assay: Activity at human NET receptor at 10 uM
Sodium-dependent noradrenaline transporter (Homo sapiens), sequence (P23975 whole entry): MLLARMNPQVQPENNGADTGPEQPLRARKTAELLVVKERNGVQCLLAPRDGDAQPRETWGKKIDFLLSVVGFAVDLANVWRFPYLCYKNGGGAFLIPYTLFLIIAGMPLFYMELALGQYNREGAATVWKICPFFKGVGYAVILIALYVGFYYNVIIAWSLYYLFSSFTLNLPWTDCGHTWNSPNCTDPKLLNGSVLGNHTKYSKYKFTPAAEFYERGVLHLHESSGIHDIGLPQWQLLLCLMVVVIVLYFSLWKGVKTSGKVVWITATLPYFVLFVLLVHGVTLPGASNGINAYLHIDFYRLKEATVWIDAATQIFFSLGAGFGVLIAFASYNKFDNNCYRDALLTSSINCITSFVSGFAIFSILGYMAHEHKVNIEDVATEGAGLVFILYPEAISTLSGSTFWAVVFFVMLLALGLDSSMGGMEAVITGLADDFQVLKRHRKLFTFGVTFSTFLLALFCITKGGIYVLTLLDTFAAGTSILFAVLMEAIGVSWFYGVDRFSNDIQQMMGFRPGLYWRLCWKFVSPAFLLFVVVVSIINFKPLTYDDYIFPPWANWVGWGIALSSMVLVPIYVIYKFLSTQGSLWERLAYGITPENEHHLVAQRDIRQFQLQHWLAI

[18] = target: Neuromedin-K receptor (Homo sapiens) (UniProt P29371); assay: Activity at human NK3 receptor at 10 uM
[19] = target: Adenosine receptor A2a (Homo sapiens) (UniProt P29274); assay: Activity at human A2a receptor at 10 uM
[20] = target: C-C chemokine receptor type 5 (Homo sapiens) (UniProt P51681); assay: Activity at human CCR5 at 10 uM
C-C chemokine receptor type 5 (Homo sapiens), sequence (P51681 whole entry, looked up): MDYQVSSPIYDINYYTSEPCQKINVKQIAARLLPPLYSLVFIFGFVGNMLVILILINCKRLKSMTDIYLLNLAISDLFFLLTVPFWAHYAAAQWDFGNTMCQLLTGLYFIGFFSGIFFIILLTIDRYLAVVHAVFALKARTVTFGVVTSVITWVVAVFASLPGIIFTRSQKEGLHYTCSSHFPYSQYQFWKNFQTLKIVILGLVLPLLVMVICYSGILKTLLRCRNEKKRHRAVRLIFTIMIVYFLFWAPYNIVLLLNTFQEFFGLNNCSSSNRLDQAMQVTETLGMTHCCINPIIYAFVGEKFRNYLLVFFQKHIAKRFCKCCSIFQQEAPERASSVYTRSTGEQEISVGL

[21] = target: N-formyl peptide receptor 2 (Homo sapiens) (UniProt P25090); assay: Activity at human FPRL1 receptor at 10 uM
N-formyl peptide receptor 2 (Homo sapiens), sequence (P25090 whole entry): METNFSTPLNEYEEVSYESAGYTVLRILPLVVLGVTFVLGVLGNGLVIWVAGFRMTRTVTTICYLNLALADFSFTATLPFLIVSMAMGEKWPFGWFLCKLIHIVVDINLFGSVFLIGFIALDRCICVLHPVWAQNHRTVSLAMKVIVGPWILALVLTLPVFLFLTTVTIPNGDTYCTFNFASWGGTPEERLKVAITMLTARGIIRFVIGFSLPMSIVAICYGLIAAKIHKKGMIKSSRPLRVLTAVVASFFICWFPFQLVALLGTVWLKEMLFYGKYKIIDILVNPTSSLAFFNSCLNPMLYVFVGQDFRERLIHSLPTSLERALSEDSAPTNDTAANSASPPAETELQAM

[22] = Activity at nAChR receptor at 10 uM
Rattus norvegicus [23] = assay: Volume of distribution at steady state in po dosed Sprague-Dawley rat; type: ADME, organism-based; conditions: in vivo
Cannabinoid receptor 1 [24] = target: Cannabinoid receptor 1 (Homo sapiens, UniProt P21554); assay: Displacement of [3H]-CP55,940 from human CB1 receptor expressed in HEK293 cells; type: cell-based
Cannabinoid receptor 1 (Homo sapiens, UniProt P21554), sequence (P21554 whole entry): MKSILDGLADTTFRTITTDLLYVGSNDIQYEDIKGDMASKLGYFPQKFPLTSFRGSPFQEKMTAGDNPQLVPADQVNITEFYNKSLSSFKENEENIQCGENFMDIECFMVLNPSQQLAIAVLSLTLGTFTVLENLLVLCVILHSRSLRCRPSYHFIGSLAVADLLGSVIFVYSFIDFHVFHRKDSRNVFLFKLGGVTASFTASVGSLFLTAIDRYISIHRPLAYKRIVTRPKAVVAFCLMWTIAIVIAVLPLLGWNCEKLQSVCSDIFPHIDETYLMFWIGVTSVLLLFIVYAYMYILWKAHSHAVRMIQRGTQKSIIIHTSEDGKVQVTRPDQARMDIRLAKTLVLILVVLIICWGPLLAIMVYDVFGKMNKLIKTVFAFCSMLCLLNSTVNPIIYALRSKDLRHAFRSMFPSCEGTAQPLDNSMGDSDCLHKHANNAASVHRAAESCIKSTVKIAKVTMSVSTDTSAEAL

Cannabinoid receptor 1 [25] = target: Cannabinoid receptor 1 (Mus musculus, UniProt P47746); assay: Agonist activity at CB1 receptor in field-stimulated mouse vas deferens; type: functional, tissue-based
Outline: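 Isolated mouse vas deferens under electrical field stimulation, used as an intact tissue assay of CB1 agonism at the native receptor.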

[26] = Metabolic stability in human liver microsomes; type: ADME, Microsome; conditions: read-out: Stability
[27] = target: Somatostatin receptor type 4 (Homo sapiens) (UniProt P31391); assay: Activity at human SST4 receptor at 10 uM
[28] = target: Corticotropin-releasing factor receptor 1 (Homo sapiens) (UniProt P34998); assay: Activity at human CRF1 receptor at 10 uM
Corticotropin-releasing factor receptor 1 (Homo sapiens), sequence (P34998 whole entry): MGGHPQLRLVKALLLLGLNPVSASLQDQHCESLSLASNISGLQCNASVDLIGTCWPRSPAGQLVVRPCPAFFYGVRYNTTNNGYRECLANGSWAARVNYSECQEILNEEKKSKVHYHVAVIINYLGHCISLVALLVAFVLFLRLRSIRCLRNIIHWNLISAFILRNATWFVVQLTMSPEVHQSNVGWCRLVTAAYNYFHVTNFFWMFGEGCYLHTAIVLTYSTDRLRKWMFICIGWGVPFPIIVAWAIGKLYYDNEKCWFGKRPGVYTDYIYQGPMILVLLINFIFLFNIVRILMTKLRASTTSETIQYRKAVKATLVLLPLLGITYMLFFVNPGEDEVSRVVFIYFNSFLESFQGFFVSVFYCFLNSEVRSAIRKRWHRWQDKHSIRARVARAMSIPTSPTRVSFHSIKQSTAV

[29] = target: Type-1 angiotensin II receptor (Homo sapiens) (UniProt P30556); assay: Activity at human AT1 receptor at 10 uM
[30] = Oral bioavailability in Sprague-Dawley rat; type: ADME, organism-based; conditions: in vivo
[31] = target: fMet-Leu-Phe receptor (Homo sapiens) (UniProt P21462); assay: Activity at human FPR1 receptor at 10 uM

Endothelin-1 receptor (Homo sapiens), sequence (P25101 whole entry): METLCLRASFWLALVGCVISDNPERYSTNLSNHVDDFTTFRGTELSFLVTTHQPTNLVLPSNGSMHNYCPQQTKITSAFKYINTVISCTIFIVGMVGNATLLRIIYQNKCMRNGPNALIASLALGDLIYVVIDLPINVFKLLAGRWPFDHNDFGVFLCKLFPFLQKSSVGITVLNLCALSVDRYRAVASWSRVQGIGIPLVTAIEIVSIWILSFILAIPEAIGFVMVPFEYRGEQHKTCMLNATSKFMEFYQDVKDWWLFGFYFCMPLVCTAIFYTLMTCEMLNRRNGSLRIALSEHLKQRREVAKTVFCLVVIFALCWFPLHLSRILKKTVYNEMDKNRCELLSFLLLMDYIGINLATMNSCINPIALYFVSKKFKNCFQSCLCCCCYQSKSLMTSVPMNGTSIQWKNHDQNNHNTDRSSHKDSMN

Which microsomal CLint [1] does the source give for `CCS(=O)(=O)n1c2c(c3cc(C(=O)N4CCC(C)CC4)ccc31)CN(C1CCOCC1)CC2` here?
The microsomal CLint was 202 µL/min/mg.

And the Kp [2]?
The Kp was 0.07.

And the Activity [3]?
The Activity was less than 50%.

What about the IC50 (Cytochrome P450 2C19) of the same compound?
The IC50 was greater than 20000 nM.

And the Activity [4]?
Its Activity is less than 50%.

And the Activity [5]?
Its Activity is less than 50%.

And the Activity [6]?
Its Activity is less than 50%.

And the Activity [7]?
The Activity was less than 50%.

And the Activity (Rattus norvegicus [8])?
The Activity was less than 50%.

What about the Activity [9] of the same compound?
Its Activity is less than 50%.

What about the Activity [10] of the same compound?
Its Activity is less than 50%.

And the Activity [11]?
The Activity was less than 50%.

And the Activity (Rattus norvegicus [12])?
Its Activity is “Dose-dependent effect”.

What about the Activity [13] of the same compound?
The Activity was less than 50%.

And the Activity [14]?
The Activity was less than 50%.

And the Activity [15]?
The Activity was less than 50%.

And the Activity (Rattus norvegicus [16])?
The Activity was “Toxic”.

And the Activity [17]?
Its Activity is less than 50%.

What about the Activity [18] of the same compound?
The Activity was less than 50%.

What about the Activity [19] of the same compound?
Its Activity is less than 50%.

And the Activity [20]?
The Activity was less than 50%.

And the Activity [21]?
Its Activity is less than 50%.

And the Activity [22]?
The Activity was less than 50%.

What about the Vdss (Rattus norvegicus [23]) of the same compound?
The Vdss was 1.2 L/kg.

What about the Ki (Cannabinoid receptor 1 [24]) of the same compound?
The Ki was 120 nM.

What about the IC50 (Cannabinoid receptor 1 [25]) of the same compound?
The IC50 was 1.9 nM.

What about the microsomal CLint [26] of the same compound?
The microsomal CLint was 52 µL/min/mg.

And the Activity [27]?
The Activity was less than 50%.

And the Activity [28]?
The Activity was less than 50%.

And the Activity [29]?
The Activity was less than 50%.

What about the bioavailability [30] of the same compound?
The bioavailability was 16%.

What about the Activity [31] of the same compound?
The Activity was less than 50%.
